Measurements as given in ChEMBL document CHEMBL2380219, “Physalin A induces apoptotic cell death and protective autophagy in HT1080 human fibrosarcoma cells” (J Nat Prod, 2013).
Active and inactive are the calls of the source. The rule behind the calls is not given here.

Legend:
Format in all cases: functional, cell-based
[1] = system: HT-1080; assay: Induction of apoptosis in human HT1080 cells expressing beclin 1 siRNA assessed as increase in PARP cleavage at 10 uM after 24 hrs by Western blotting relative to control
Outline: (§1)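 Beclin 1 or nonspecific siRNA transfected into HT1080 cells (5 × 10^5 seeded a day earlier; transfection mixture for 7 h at 37 °C, then normal medium, 24 h before harvest). Cells then got 10 μM for 24 h. Adherent plus floating cells lysed in Hepes pH 7.4/Triton buffer at 4 °C for 60 min. Equal protein on 12% SDS-PAGE, nitrocellulose, ECL. Bands normalized to β-actin, n = 3.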

[2] = system: HT-1080; assay: Induction of apoptosis in human HT1080 cells expressing beclin 1 siRNA assessed as increase in procaspase-8 cleavage at 10 uM after 24 hrs by Western blotting analysis relative to control; outline: as §1
[3] = system: HT-1080; assay: Induction of apoptosis in human HT1080 cells expressing beclin 1 siRNA assessed as increase in FAS protein expression at 10 uM after 24 hrs by Western blotting analysis relative to control; outline: as §1
[4] = system: HT-1080; assay: Induction of apoptosis in human HT1080 cells expressing beclin 1 siRNA assessed as suppression of LC31to LC32 conversion at 10 uM after 24 hrs by Western blotting analysis relative to control; outline: as §1
[5] = system: HT-1080; assay: Induction of apoptosis in human HT1080 cells assessed as downregulation of ICAD at 10 uM pretreated with rapamycin for 1 hr prior to compound addition measured after 24 hrs by Western blotting analysis
Outline: (§2)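 HT1080 cells pretreated 1 h with 1 mM 3MA or 1 nM rapamycin, then co-incubated with 10 μM for 24 h. Adherent and floating cells lysed in Hepes pH 7.4/Triton buffer. 12% SDS-PAGE, nitrocellulose, antibodies against Fas, FADD, caspase-8, caspase-3, PARP and ICAD, ECL detection. Densities normalized to β-actin; n = 3.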

[6] = system: HT-1080; assay: Induction of apoptosis in human HT1080 cells assessed as downregulation of ICAD at 10 uM pretreated with 3MA for 1 hr prior to compound addition measured after 24 hrs by Western blotting analysis; outline: as §2
[7] = system: HT-1080; assay: Induction of apoptosis in human HT1080 cells assessed as increase in procaspase-3 cleavage at 10 uM pretreated with rapamycin for 1 hr prior to compound addition measured after 24 hrs by Western blotting analysis; outline: as §2
[8] = system: HT-1080; assay: Induction of apoptosis in human HT1080 cells assessed as increase in procaspase-3 cleavage at 10 uM pretreated with 3MA for 1 hr prior to compound addition measured after 24 hrs by Western blotting analysis; outline: as §2
[9] = system: HT-1080; assay: Induction of apoptosis in human HT1080 cells assessed as upregulation of FAS protein expression at 10 uM pretreated with 3MA for 1 hr prior to compound addition measured after 24 hrs by Western blotting analysis; outline: as §2
[10] = system: HT-1080; assay: Induction of autophagy in human HT1080 cells assessed as autophagic vacuole formation at 10 uM pretreated with rapamycin for 1 hr prior to compound addition measured after 24 hrs by MDC staining-based FACS flow cytometric analysis
Outline: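 HT1080 cells seeded at 3 × 10^5 per flask and grown 24 h. Pretreated 1 h with 1 mM 3MA or 1 nM rapamycin, then 10 μM for 24 h. Collected cells stained with 0.05 mM MDC at 37 °C for 1 h. MDC-positive ratio measured by flow cytometry, n = 3, mean ± SD.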

[11] = system: HT-1080; assay: Cytotoxicity against human HT1080 cells assessed as growth inhibition at 10 uM pretreated with 3MA for 1 hr prior to compound addition measured after 24 hrs by MTT assay
Outline: (§3)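 HT1080 seeded 0.8 × 10^4 cells/well. MTT 2 h at 37 °C, formazan in DMSO, A492 read. Inhibition % calculated against untreated and blank wells.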

[12] = system: HT-1080; assay: Induction of autophagy in human HT1080 cells assessed as increase in autophagolysosomes at 10 uM by MDC staining-based fluorescence microscopic analysis
Outline: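 HT1080 cells at 2 × 10^4 per well, cultured 24 h, then given 10 μM for 24 h. Stained with 0.05 mM MDC at 37 °C for 1 h. Autophagolysosomes viewed by fluorescence microscopy at 200×.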

[13] = system: HT-1080; assay: Induction of autophagy in human HT1080 cells at 10 uM by MDC staining-based FACS flow cytometric analysis; settings: TDE = time-dependent effect
Outline: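 HT1080 cells (3 × 10^5 per flask, grown 24 h) exposed to 10 μM for 12, 24 and 36 h. Cells collected and stained with 0.05 mM MDC at 37 °C for 1 h. MDC-positive ratio measured by flow cytometry, n = 3.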

[14] = system: HT-1080; assay: Induction of apoptosis in human HT1080 cells assessed as change in BAX expression at 10 uM after 6 to 24 hrs by Western blotting analysis
Outline: (§4)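 HT1080 cells treated with 10 μM for 6, 12, 18 and 24 h. Adherent and floating cells lysed 60 min at 4 °C in Hepes pH 7.4/1% Triton X-100 buffer with phosphatase and protease inhibitors. Equal protein run on 12% SDS-PAGE, transferred to nitrocellulose, probed with specific antibodies, HRP/ECL detection. Band density normalized to β-actin; n = 3.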

[15] = system: HT-1080; assay: Induction of apoptosis in human HT1080 cells assessed as change in procaspase-9 expression level at 10 uM after 6 to 24 hrs by Western blotting analysis; outline: as §4
[16] = system: HT-1080; assay: Induction of apoptosis in human HT1080 cells assessed as downregulation of ICAD at 10 uM after 6 to 24 hrs by Western blotting analysis; outline: as §4
[17] = system: HT-1080; assay: Induction of apoptosis in human HT1080 cells assessed as increase in FAS protein expression at 10 uM after 6 to 24 hrs by Western blotting analysis; outline: as §4
[18] = system: HT-1080; assay: Cytotoxicity against human HT1080 cells assessed as growth inhibition at 10 uM pretreated with z-LEHD-FMK for 1 hr prior to compound addition measured after 24 hrs by MTT assay; outline: as §3
[19] = system: HT-1080; assay: Cytotoxicity against human HT1080 cells assessed as growth inhibition at 10 uM pretreated with z-DEVD-FMK for 1 hr prior to compound addition measured after 24 hrs by MTT assay; outline: as §3
[20] = system: HT-1080; assay: Cytotoxicity against human HT1080 cells assessed as growth inhibition after 12 to 72 hrs by MTT assay
[21] = system: HT-1080; assay: Cytotoxicity against human HT1080 cells assessed as growth inhibition at 1 to 100 uM by MTT assay; settings: TDE = time-dependent effect
[22] = system: MCF7; assay: Cytotoxicity against human MCF7 cells assessed as growth inhibition after 24 hrs by MTT assay
Outline: (§5)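 Seeded 0.8 × 10^4 cells/well, cultured 24 h, then exposed to 0, 10, 20, 40 or 80 μM for 24 h (DMSO <0.05%) in RPMI 1640 or MEM with 10% FBS. Adherent lines rinsed with PBS, given MTT 2 h at 37 °C. Suspension lines (U937, HL60) given MTT 2 h, then centrifuged. Formazan dissolved in DMSO, A492 read. Inhibition % = (control − sample)/(control − blank) × 100.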

[23] = system: A549; assay: Cytotoxicity against human A549 cells assessed as growth inhibition after 24 hrs by MTT assay; outline: as §5
[24] = system: HepG2; assay: Cytotoxicity against human HepG2 cells assessed as growth inhibition after 24 hrs by MTT assay; outline: as §5

For `C=C1C(=O)O[C@@H]2C[C@@]1(C)[C@@H]1C(=O)[C@]3(O)O[C@]14[C@@]2(C)OC(=O)[C@@]4(O)CC[C@H]1[C@H]3[C@H](O)C=C2CC=CC(=O)[C@@]21C` [PHYSALIN A], the Activity [1] was “Active”, the Activity [2] was “Active” and the Activity [3] was “Active”. The Activity [4] was “Active”, the Activity [5] was “inactive” and the Activity [6] was “Active”. The Activity [7] was “inactive”, the Activity [8] was “Active” and the Activity [9] was “Active”. For the same compound, the Activity [10] was “Active”, the “growth inhibition (GI)” value [11] was “Active” and the Activity [12] was “Active”. For the same compound, the Activity [13] was “tde”, the Activity [14] was “inactive” and the Activity [15] was “inactive”. For the same compound, the Activity [16] was “Active”, the Activity [17] was “Active” and the “growth inhibition (GI)” value [18] was “inactive”. For the same compound, the “growth inhibition (GI)” value [19] was “Active”, the “growth inhibition (GI)” value [20] was “Dose-dependent effect” and the “growth inhibition (GI)” value [21] was “tde”. The “growth inhibition (GI)” value [22] was “Dose-dependent effect”, the “growth inhibition (GI)” value [23] was “Dose-dependent effect” and the “growth inhibition (GI)” value [24] was “Dose-dependent effect”.
